Laboratory results taken from ChEMBL document CHEMBL2057083, “Development of new carbon-11 labelled radiotracers for imaging GABAA- and GABAB-benzodiazepine receptors” (Bioorg Med Chem, 2012).

How the values were obtained:
Cerebellum [1] = assay: Biodistribution in Sprague-Dawley rat cerebellum at 37 MBq, iv measured 5 mins post injection; format: ADME, organism-based; conditions: in vivo
Rattus norvegicus [2] = assay: Biodistribution in Sprague-Dawley rat cortex (rest) at 37 MBq, iv measured 30 mins post injection; format: ADME, organism-based; conditions: in vivo, 0.5 h
Brain [3] = assay: Biodistribution in Sprague-Dawley rat rest of brain at 37 MBq, iv measured 30 mins post injection; format: ADME, organism-based; conditions: in vivo, 0.5 h
Thalamus [4] = assay: Biodistribution in Sprague-Dawley rat thalamus at 37 MBq, iv measured 30 mins post injection; format: ADME, organism-based; conditions: in vivo, 0.5 h
Procedure, shortened: (§1)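 Conscious rats received the radiotracer by tail-vein injection and were killed by decapitation at the stated time. Brains were removed, and regions were excised, blotted, weighed and counted for radioactivity. Uptake is given as decay-corrected %ID/g.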

Rattus norvegicus [5] = assay: Biodistribution in Sprague-Dawley rat hipothalamus at 37 MBq, iv measured 15 mins post injection; format: ADME, organism-based, Hypothalamus; conditions: in vivo, 0.25 h; procedure, shortened: as §1
Rattus norvegicus [6] = assay: Biodistribution in Sprague-Dawley rat cortex (front) at 37 MBq, iv measured 60 mins post injection; format: ADME, organism-based; conditions: in vivo, 1 h
Rattus norvegicus [7] = assay: Biodistribution in Sprague-Dawley rat hipothalamus at 37 MBq, iv measured 5 mins post injection; format: ADME, organism-based, Hypothalamus; conditions: in vivo; procedure, shortened: as §1
Rattus norvegicus [8] = assay: Biodistribution in Sprague-Dawley rat cortex (rest) at 37 MBq, iv measured 15 mins post injection; format: ADME, organism-based; conditions: in vivo, 0.25 h
Thalamus [9] = assay: Biodistribution in Sprague-Dawley rat thalamus at 37 MBq, iv measured 5 mins post injection; format: ADME, organism-based; conditions: in vivo; procedure, shortened: as §1
Striatum [10] = assay: Biodistribution in Sprague-Dawley rat striatum at 37 MBq, iv measured 5 mins post injection; format: ADME, organism-based; conditions: in vivo
Brain [11] = assay: Biodistribution in Sprague-Dawley rat rest of brain at 37 MBq, iv measured 5 mins post injection; format: ADME, organism-based; conditions: in vivo
Rattus norvegicus [12] = assay: Biodistribution in Sprague-Dawley rat cortex (front) at 37 MBq, iv measured 15 mins post injection; format: ADME, organism-based; conditions: in vivo, 0.25 h
Rattus norvegicus [13] = assay: Biodistribution in Sprague-Dawley rat cortex (front) at 37 MBq, iv measured 30 mins post injection; format: ADME, organism-based; conditions: in vivo, 0.5 h
Blood [14] = assay: Biodistribution in Sprague-Dawley rat blood at 37 MBq, iv measured 60 mins post injection; format: ADME, organism-based; conditions: in vivo, 1 h
Blood [15] = assay: Biodistribution in Sprague-Dawley rat blood at 37 MBq, iv measured 30 mins post injection; format: ADME, organism-based; conditions: in vivo, 0.5 h
Blood [16] = assay: Biodistribution in Sprague-Dawley rat blood at 37 MBq, iv measured 5 mins post injection; format: ADME, organism-based; conditions: in vivo
Rattus norvegicus [17] = assay: Biodistribution in Sprague-Dawley rat cortex (front) at 37 MBq, iv measured 2 mins post injection; format: ADME, organism-based; conditions: in vivo
Brain [18] = assay: Biodistribution in Sprague-Dawley rat rest of brain at 37 MBq, iv measured 15 mins post injection; format: ADME, organism-based; conditions: in vivo, 0.25 h
Striatum [19] = assay: Biodistribution in Sprague-Dawley rat striatum at 37 MBq, iv measured 60 mins post injection; format: ADME, organism-based; conditions: in vivo, 1 h
Hippocampus [20] = assay: Biodistribution in Sprague-Dawley rat hippocampus at 37 MBq, iv measured 2 mins post injection; format: ADME, organism-based; conditions: in vivo
Cerebellum [21] = assay: Biodistribution in Sprague-Dawley rat cerebellum at 37 MBq, iv measured 2 mins post injection; format: ADME, organism-based; conditions: in vivo
Rattus norvegicus [22] = assay: Biodistribution in Sprague-Dawley rat cortex (rest) at 37 MBq, iv measured 2 mins post injection; format: ADME, organism-based; conditions: in vivo
Rattus norvegicus [23] = assay: Biodistribution in Sprague-Dawley rat cortex (front) at 37 MBq, iv measured 5 mins post injection; format: ADME, organism-based; conditions: in vivo
Brain [24] = assay: Biodistribution in Sprague-Dawley rat rest of brain at 37 MBq, iv measured 2 mins post injection; format: ADME, organism-based; conditions: in vivo
Rattus norvegicus [25] = assay: Biodistribution in Sprague-Dawley rat cortex (rest) at 37 MBq, iv measured 5 mins post injection; format: ADME, organism-based; conditions: in vivo
Rattus norvegicus [26] = assay: Biodistribution in Sprague-Dawley rat hipothalamus at 37 MBq, iv measured 2 mins post injection; format: ADME, organism-based, Hypothalamus; conditions: in vivo
Rattus norvegicus [27] = assay: Biodistribution in Sprague-Dawley rat hipothalamus at 37 MBq, iv measured 60 mins post injection; format: ADME, organism-based, Hypothalamus; conditions: in vivo, 1 h; procedure, shortened: as §1
Thalamus [28] = assay: Biodistribution in Sprague-Dawley rat thalamus at 37 MBq, iv measured 60 mins post injection; format: ADME, organism-based; conditions: in vivo, 1 h; procedure, shortened: as §1
[29] = Lipophilicity, log D in octanol/buffer at pH 7.4 by shake-flask method
Striatum [30] = assay: Biodistribution in Sprague-Dawley rat striatum at 37 MBq, iv measured 30 mins post injection; format: ADME, organism-based; conditions: in vivo, 0.5 h
Hippocampus [31] = assay: Biodistribution in Sprague-Dawley rat hippocampus at 37 MBq, iv measured 60 mins post injection; format: ADME, organism-based; conditions: in vivo, 1 h
Cerebellum [32] = assay: Biodistribution in Sprague-Dawley rat cerebellum at 37 MBq, iv measured 15 mins post injection; format: ADME, organism-based; conditions: in vivo, 0.25 h
Striatum [33] = assay: Biodistribution in Sprague-Dawley rat striatum at 37 MBq, iv measured 15 mins post injection; format: ADME, organism-based; conditions: in vivo, 0.25 h
Thalamus [34] = assay: Biodistribution in Sprague-Dawley rat thalamus at 37 MBq, iv measured 2 mins post injection; format: ADME, organism-based; conditions: in vivo
Hippocampus [35] = assay: Biodistribution in Sprague-Dawley rat hippocampus at 37 MBq, iv measured 5 mins post injection; format: ADME, organism-based; conditions: in vivo
Blood [36] = assay: Biodistribution in Sprague-Dawley rat blood at 37 MBq, iv measured 15 mins post injection; format: ADME, organism-based; conditions: in vivo, 0.25 h
Brain [37] = assay: Biodistribution in Sprague-Dawley rat rest of brain at 37 MBq, iv measured 60 mins post injection; format: ADME, organism-based; conditions: in vivo, 1 h
Hippocampus [38] = assay: Biodistribution in Sprague-Dawley rat hippocampus at 37 MBq, iv measured 15 mins post injection; format: ADME, organism-based; conditions: in vivo, 0.25 h
Rattus norvegicus [39] = assay: Biodistribution in Sprague-Dawley rat hipothalamus at 37 MBq, iv measured 30 mins post injection; format: ADME, organism-based, Hypothalamus; conditions: in vivo, 0.5 h; procedure, shortened: as §1
Blood [40] = assay: Biodistribution in Sprague-Dawley rat blood at 37 MBq, iv measured 2 mins post injection; format: ADME, organism-based; conditions: in vivo
Cerebellum [41] = assay: Biodistribution in Sprague-Dawley rat cerebellum at 37 MBq, iv measured 30 mins post injection; format: ADME, organism-based; conditions: in vivo, 0.5 h
Cerebellum [42] = assay: Biodistribution in Sprague-Dawley rat cerebellum at 37 MBq, iv measured 60 mins post injection; format: ADME, organism-based; conditions: in vivo, 1 h
Hippocampus [43] = assay: Biodistribution in Sprague-Dawley rat hippocampus at 37 MBq, iv measured 30 mins post injection; format: ADME, organism-based; conditions: in vivo, 0.5 h
Striatum [44] = assay: Biodistribution in Sprague-Dawley rat striatum at 37 MBq, iv measured 2 mins post injection; format: ADME, organism-based; conditions: in vivo
Thalamus [45] = assay: Biodistribution in Sprague-Dawley rat thalamus at 37 MBq, iv measured 15 mins post injection; format: ADME, organism-based; conditions: in vivo, 0.25 h; procedure, shortened: as §1
Rattus norvegicus [46] = assay: Biodistribution in Sprague-Dawley rat cortex (rest) at 37 MBq, iv measured 60 mins post injection; format: ADME, organism-based; conditions: in vivo, 1 h

`CC(NCCC(c1ccccc1)c1ccccc1)c1ccc(O[11CH3])c(Cl)c1` (racemic) showed a Drug uptake (Cerebellum [1]) of 0.14 % ID/g, a Drug uptake (Rattus norvegicus [2]) of 0.13 % ID/g and a Drug uptake (Brain [3]) of 0.12 % ID/g. For the same compound, the Drug uptake (Thalamus [4]) was 0.12 % ID/g, the Drug uptake (Rattus norvegicus [5]) was 0.1 % ID/g and the Drug uptake (Rattus norvegicus [6]) was 0.13 % ID/g. For the same compound, the Drug uptake (Rattus norvegicus [7]) was 0.11 % ID/g, the Drug uptake (Rattus norvegicus [8]) was 0.13 % ID/g and the Drug uptake (Thalamus [9]) was 0.12 % ID/g. It also gave a Drug uptake (Striatum [10]) of 0.11 % ID/g, a Drug uptake (Brain [11]) of 0.11 % ID/g and a Drug uptake (Rattus norvegicus [12]) of 0.14 % ID/g. For the same compound, the Drug uptake (Rattus norvegicus [13]) was 0.14 % ID/g, the Drug uptake (Blood [14]) was 0.13 % ID/g and the Drug uptake (Blood [15]) was 0.09 % ID/g. It also gave a Drug uptake (Blood [16]) of 0.12 % ID/g, a Drug uptake (Rattus norvegicus [17]) of 0.12 % ID/g and a Drug uptake (Brain [18]) of 0.11 % ID/g. The Drug uptake (Striatum [19]) was 0.11 % ID/g, the Drug uptake (Hippocampus [20]) was 0.08 % ID/g and the Drug uptake (Cerebellum [21]) was 0.13 % ID/g. For the same compound, the Drug uptake (Rattus norvegicus [22]) was 0.13 % ID/g, the Drug uptake (Rattus norvegicus [23]) was 0.13 % ID/g and the Drug uptake (Brain [24]) was 0.1 % ID/g. For the same compound, the Drug uptake (Rattus norvegicus [25]) was 0.13 % ID/g, the Drug uptake (Rattus norvegicus [26]) was 0.11 % ID/g and the Drug uptake (Rattus norvegicus [27]) was 0.11 % ID/g. The Drug uptake (Thalamus [28]) was 0.14 % ID/g, the logD [29] was 3.2 and the Drug uptake (Striatum [30]) was 0.12 % ID/g. For the same compound, the Drug uptake (Hippocampus [31]) was 0.11 % ID/g, the Drug uptake (Cerebellum [32]) was 0.12 % ID/g and the Drug uptake (Striatum [33]) was 0.12 % ID/g. The Drug uptake (Thalamus [34]) was 0.1 % ID/g, the Drug uptake (Hippocampus [35]) was 0.1 % ID/g and the Drug uptake (Blood [36]) was 0.87 % ID/g. It also gave a Drug uptake (Brain [37]) of 0.11 % ID/g, a Drug uptake (Hippocampus [38]) of 0.1 % ID/g and a Drug uptake (Rattus norvegicus [39]) of 0.1 % ID/g. It also gave a Drug uptake (Blood [40]) of 0.18 % ID/g, a Drug uptake (Cerebellum [41]) of 0.13 % ID/g and a Drug uptake (Cerebellum [42]) of 0.11 % ID/g. It also gave a Drug uptake (Hippocampus [43]) of 0.11 % ID/g, a Drug uptake (Striatum [44]) of 0.1 % ID/g and a Drug uptake (Thalamus [45]) of 0.13 % ID/g. It also gave a Drug uptake (Rattus norvegicus [46]) of 0.13 % ID/g.
With `Cc1nc(O[11CH3])ccc1-c1cccc2c(N)c3c(nc12)CN(C1CCC1)C3=O` the logD [29] was 4.12.
